From ChEMBL document CHEMBL1125545, “4-Methyl-3-(arylsulfonyl)furoxans: a new class of potent inhibitors of platelet aggregation” (J Med Chem, 1992)

Species on record: Homo sapiens
Experiment: Inhibition of arachidonic acid (AA) induced human platelet aggregation.
Assay type: functional
In short: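 Human PRP (pH 7.6; 200g, 15 min at room temperature) with platelet counts matched. Compound in DMSO-ethanol given 5 min before 1 mM arachidonic acid, with a solvent control. Aggregation followed by Born light-transmission aggregometry, IC50 derived from the aggregation traces. At least four repeats, each with platelets from a different donor.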

Work on SODIUM NITROPRUSSIDE yielded an IC50 of 1000 nM.
